The record followed here is ChEMBL document CHEMBL1128272, “Stereoselective LSD-like activity in a series of d-lysergic acid amides of (R)- and (S)-2-aminoalkanes” (J Med Chem, 1995).

pKi: −log10 of the molar value.

The subject of experiment [1] is Rattus norvegicus. The experiment can be described thus: Compound was tested for its effect on animals. Value reported as number of rats disrupted in trained rats at a dose of 220 (nmol/kg). Format: functional. The method in brief: (§1)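 Two-lever drug discrimination in food-restricted rats (~80% free-feeding weight) trained on FR 50 to tell saline from LSD tartrate (186 nmol/kg, 0.08 mg/kg ip, 30 min pre-session). Test drugs were given ip in saline, 1 mL/kg. Test sessions ran under extinction, ending at 50 presses on either lever. Testing required 85% training accuracy. Counts of rats tested and disrupted were recorded, plus the percentage selecting the drug lever.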

The target in experiment [2] is 5-hydroxytryptamine receptor 2A (Rattus norvegicus, UniProt P14842). Description: Binding affinity was measured against 5-hydroxytryptamine 2A receptor by displacement of [3H]- ketanserin by lysergic acid amides. The method in brief: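 Rat frontal cortex membranes from pooled male Sprague-Dawley rats, preincubated at 37 °C, in 50 mM Tris HCl (pH 7.4) with 0.5 mM Na2EDTA, 0.1% ascorbate, 10 μM pargyline and 5.7 mM CaCl2. Triplicates. Three to four experiments combined.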
Sequence of 5-hydroxytryptamine receptor 2A (P14842 whole entry): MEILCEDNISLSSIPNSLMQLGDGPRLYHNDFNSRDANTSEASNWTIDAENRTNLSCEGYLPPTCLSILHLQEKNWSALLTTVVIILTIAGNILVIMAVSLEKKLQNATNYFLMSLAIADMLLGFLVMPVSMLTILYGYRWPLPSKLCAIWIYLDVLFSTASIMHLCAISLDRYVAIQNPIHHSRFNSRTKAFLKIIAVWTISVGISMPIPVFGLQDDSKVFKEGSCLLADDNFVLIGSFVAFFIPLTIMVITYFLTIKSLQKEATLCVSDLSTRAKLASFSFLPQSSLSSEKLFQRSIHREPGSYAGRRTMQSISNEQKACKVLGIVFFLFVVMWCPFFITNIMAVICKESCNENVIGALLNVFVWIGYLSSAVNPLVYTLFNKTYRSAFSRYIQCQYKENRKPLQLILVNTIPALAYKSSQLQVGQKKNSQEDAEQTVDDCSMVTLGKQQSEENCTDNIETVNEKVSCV

Experiment [3] relates to Rattus norvegicus. The experiment can be described thus: Percentage of animals selecting drug lever in 1-Trained rats at a dose 220 (nmol/kg). Format: functional. In outline: as §1
The subject of experiment [4] is Rattus norvegicus. The experiment can be described thus: Percentage of animals selecting drug lever in 1-Trained rats at a dose 110 (nmol/kg). Format: functional. In outline: as §1
Experiment [5] concerns Rattus norvegicus. Description: Compound was tested for its effect on animals. Value reported as number of rats disrupted in trained rats at a dose of 110 (nmol/kg). Format: functional. The method in brief:
as §1

For experiment [6], the system named is Rattus norvegicus. Description: Compound was tested for its effect on animals. Value reported as number of rats disrupted in trained rats at a dose of 55 (nmol/kg). Format: functional. In outline: as §1
In experiment [7] the target is T1, 5-hydroxytryptamine receptor 1A (Rattus norvegicus, UniProt P19327).
T1 sequence (P19327 whole entry): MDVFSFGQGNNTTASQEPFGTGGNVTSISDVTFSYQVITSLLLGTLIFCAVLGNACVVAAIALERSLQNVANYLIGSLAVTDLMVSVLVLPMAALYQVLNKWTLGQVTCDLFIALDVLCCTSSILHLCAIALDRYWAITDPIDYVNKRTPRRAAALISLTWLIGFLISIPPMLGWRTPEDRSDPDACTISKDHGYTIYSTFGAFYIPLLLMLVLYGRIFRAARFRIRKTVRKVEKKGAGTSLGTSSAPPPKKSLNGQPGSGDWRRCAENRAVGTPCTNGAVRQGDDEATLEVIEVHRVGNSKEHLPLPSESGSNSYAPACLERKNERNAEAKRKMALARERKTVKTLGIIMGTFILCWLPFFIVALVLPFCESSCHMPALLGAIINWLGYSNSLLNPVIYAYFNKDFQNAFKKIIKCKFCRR
Description: Binding affinity was measured against 5-hydroxytryptamine 1A receptor by displacement of [3H]8-OH-DPAT by lysergic acid amides. In outline:
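Rat hippocampal membranes from pooled male Sprague-Dawley rats, preincubated at 37 °C, in 50 mM Tris HCl (pH 7.4) with 0.5 mM Na2EDTA, 0.1% ascorbate and 10 μM pargyline. Competition against 0.75 nM [3H]-8-OH-DPAT for 10 min at 37 °C, then GF/C filtration and scintillation counting. Triplicates. Three to four experiments combined, analysed with EBDA/LIGAND.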

Experiment [8] has as its system Rattus norvegicus. Description: Effective dose in trained rats was determined at a dose of 55 (nmol/kg) Value in parentheses are with 95% confidence intervals. Format: functional.
Experiment [9] deals with Rattus norvegicus. The experiment can be described thus: Potency in trained rats was determined with relative to reference compound […] at a dose of 55 (nmol/kg). Format: functional.
Experiment [10] relates to Rattus norvegicus. Description: Percentage of animals selecting drug lever in trained rats at a dose 55 (nmol/kg). Format: functional. In outline:
(§2)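 Drug-naive rats held at about 80% of free-feeding weight were trained on a two-lever FR50 food schedule to tell ip LSD tartrate (186 nmol/kg, 0.08 mg/kg) from saline, given 30 min before sessions. Test drugs were given ip in saline (1 mL/kg). Tests ran under extinction and ended at 50 presses on either lever. Rats had to hold 85% correct on training days. Read-out was % selecting the drug lever per dose.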

Experiment [11] has as its system Rattus norvegicus. Description: Effective dose in trained rats was determined at a dose of 186 (nmol/kg). Format: functional.
In experiment [12] the test system is Rattus norvegicus. The experiment can be described thus: Percentage of animals selecting drug lever in trained rats at a dose 186 (nmol/kg). Format: functional. In outline:
as §1

The test system of experiment [13] is Rattus norvegicus. The experiment can be described thus: Potency in trained rats was determined with relative to reference compound […] at a dose of 186 (nmol/kg). Format: functional.
In experiment [14] the test system is Rattus norvegicus. Description: Compound was tested for its effect on animals. Value reported as number of rats disrupted in trained rats at a dose of 186 (nmol/kg). Format: functional. In outline: as §1
The test system of experiment [15] is Rattus norvegicus. The experiment can be described thus: Percentage of animals selecting drug lever in trained rats at a dose 171 (nmol/kg). Format: functional. The method in brief:
as §1

Experiment [16] concerns Rattus norvegicus. Description: Percentage of animals selecting drug lever in trained rats at a dose 128 (nmol/kg). Format: functional. In outline:
as §1

The test system of experiment [17] is Rattus norvegicus. The experiment can be described thus: Compound was tested for its effect on animals. Value reported as number of rats disrupted in trained rats at a dose of 171 (nmol/kg). Format: functional. In outline:
as §1

Experiment [18] has as its system Rattus norvegicus. The experiment can be described thus: Percentage of animals selecting drug lever in trained rats at a dose 213 (nmol/kg). Format: functional. In outline:
as §1

Experiment [19] has as its system Rattus norvegicus. Description: Compound was tested for its effect on animals. Value reported as number of rats disrupted in trained rats at a dose of 426 (nmol/kg). Format: functional. The method in brief: as §1
Experiment [20] relates to Rattus norvegicus. The experiment can be described thus: Effective dose in trained rats was determined at a dose of 86 (nmol/kg). Format: functional, organism-based.
In experiment [21] the test system is Rattus norvegicus. The experiment can be described thus: Compound was tested for its effect on animals. Value reported as number of rats disrupted in trained rats at a dose of 213 (nmol/kg). Format: functional. The method in brief:
as §1

Experiment [22] deals with Rattus norvegicus. Description: Compound was tested for its effect on animals. Value reported as number of rats disrupted in trained rats at a dose of 86 (nmol/kg). Format: functional. The method in brief:
as §1

For experiment [23], the system named is Rattus norvegicus. The experiment can be described thus: Compound was tested for its effect on animals. Value reported as number of rats disrupted in trained rats at a dose of 128 (nmol/kg). Format: functional. The method in brief:
as §1

Experiment [24] relates to Rattus norvegicus. The experiment can be described thus: Percentage of animals selecting drug lever in trained rats at a dose 86 (nmol/kg). Format: functional. In outline: as §2
Experiment [25] has as its system Rattus norvegicus. Description: Percentage of animals selecting drug lever in trained rats at a dose 426 (nmol/kg). Format: functional. The method in brief: as §1

In general, pKi refers to the negative decadic logarithm of the Ki, by convention in mol/L. Low values mean a large Ki, high ones a small Ki. One may read the ED50 as the midpoint of the dose-response relation. For the molecule `CCC[C@@H](C)NC(=O)[C@@H]1C=C2c3cccc4[nH]cc(c34)C[C@H]2N(C)C1`, the D in experiment [1] was determined as 30%; in [5], 0%; in experiment [6] it was 0%. Moreover, the negative logarithm of the Ki (pKi) in experiment [2] is 8.35; in experiment [7], 9.22. For the same molecule, the values for the SDL in experiment [3], in experiment [4] and in [10] were 100%, 44% and 14%, respectively. Besides, the ED50 in experiment [8] was determined as 0.102 µmol/kg. Further, the Potency in experiment [9] is on record as 0.47.
Take `CCCCCC(C)NC(=O)[C@@H]1C=C2c3cccc4[nH]cc(c34)C[C@H]2N(C)C1` (some centres undefined): the pKi in experiment [2] is 6.45; in experiment [7] it was 7.85.
Molecule `CCN(CC)C(=O)[C@@H]1C=C2c3cccc4[nH]cc(c34)C[C@H]2N(C)C1` [LYSERGIDE] came in with an ED50 in experiment [11] of 0.048 µmol/kg. The SDL in [12] is on record as 100%. The molecule also came in with a Potency in experiment [13] of 1. This molecule also returned a D in experiment [14] of 0%.
As for `CCCC[C@@H](C)NC(=O)[C@@H]1C=C2c3cccc4[nH]cc(c34)C[C@H]2N(C)C1`, the SDL in [15] is recorded as 55%; in [16], 40%; in [18] it was 50%; in experiment [24], 22%; in experiment [25], 0%. The results for the negative logarithm of the Ki (pKi) in experiment [2] and in experiment [7] were 7.80 and 9.49, respectively. Also, the D was 0% in [17]; 0% in experiment [19]; 27% in [21]; 10% in [22]; 0% in [23]. Further, the ED50 result in experiment [20] is “Weak activity”.
